According to ChEMBL document CHEMBL2069274, “Novel 3-nitro-1H-1,2,4-triazole-based amides and sulfonamides as potential antitrypanosomal agents” (J Med Chem, 2012):
Activity calls are given as the source filed them. The calls are words filed in the database; no cut-off is given here.

Tests used:
Trypanosoma cruzi [1] = assay: Antitrypanosomal activity against Trypanosoma cruzi Tulahuen C4 amastigotes; format: functional, organism-based
Method in brief: (§1)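 96-well format screens: bloodstream-form T. b. rhodesiense trypomastigotes, T. cruzi amastigotes within infected L6 rat skeletal myoblasts, axenically grown L. donovani amastigotes, and uninfected L6 cells for cytotoxicity. IC50 (μM) obtained by linear regression from sigmoidal dose–inhibition curves.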

[2] = Selectivity index, ratio of IC50 for rat L6 cells to IC50 for Trypanosoma brucei rhodesiense STIB900 trypomastigotes
[3] = Selectivity index, ratio of IC50 for rat L6 cells to IC50 for Trypanosoma cruzi Tulahuen C4 amastigotes
L6 = assay: Cytotoxicity against rat L6 cells; format: cell-based; method in brief: as §1
[4] = Selectivity index, ratio of IC50 for rat L6 cells to IC50 for Leishmania donovani MHOM-ET67/L82 amastigotes
[5] = tested on: Trypanosoma brucei rhodesiense; assay: Antitrypanosomal activity against Trypanosoma brucei rhodesiense STIB 900 trypomastigotes; format: functional, organism-based; method in brief: as §1
Trypanosoma cruzi [6] = assay: Ratio of benznidazole IC50 to compound IC50 for Trypanosoma cruzi Tulahuen C4 amastigotes; format: functional
Leishmania donovani = assay: Antileishmanial activity against Leishmania donovani MHOM-ET67/L82 amastigotes; format: functional, organism-based; method in brief: as §1
[7] = tested on: Trypanosoma brucei brucei; assay: Antitrypanosomal activity against bloodstream form of Trypanosoma brucei brucei Lister 427 clone 221a overexpressing tet-inducible NTR in presence of tetracycline after 3 days; settings: 72 h
[8] = tested on: Trypanosoma brucei brucei; assay: Antitrypanosomal activity against bloodstream form of Trypanosoma brucei brucei Lister 427 clone 221a overexpressing tet-inducible NTR in absence of tetracycline after 3 days; settings: 72 h
[9] = tested on: Trypanosoma brucei brucei; assay: Activity of Trypanosoma brucei brucei recombinant Type I nitroreductase assessed as oxidised NADH level by spectrophotometric analysis
Method in brief: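 His-tagged recombinant TbNTR, purified, assayed spectrophotometrically at 340 nm with nitrotriazole substrate (100 μM) and NADH (100 μM); activity expressed as nmol NADH oxidized min−1 mg−1 enzyme.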

[10] = tested on: Trypanosoma brucei brucei; assay: Antitrypanosomal activity against bloodstream form of Trypanosoma brucei brucei Lister 427 clone 221a; format: functional, organism-based
Method in brief: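 Bloodstream-form parasites seeded at 1 × 10^3 per ml in growth medium with a range of compound concentrations; where required, TbNTR expression induced with tetracycline (1 μg/mL). Incubation 3 days at 37 °C, then Alamar blue added for a further 16 h. Cell density read and IC50 determined.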

[11] = tested on: Trypanosoma brucei brucei; assay: Selectivity ratio of IC50 for Trypanosoma brucei brucei Lister 427 clone 221a overexpressing tet-inducible NTR in absence of tetracycline to IC50 for Trypanosoma brucei brucei overexpressing tet-inducible NTR in presence of tetracyclin
[12] = target: Trypanothione reductase (Trypanosoma brucei brucei) (UniProt P39051); assay: Inhibition of Trypanosoma brucei brucei trypanothione reductase at <100 uM
Trypanothione reductase (Trypanosoma brucei brucei), sequence (P39051 whole entry, looked up): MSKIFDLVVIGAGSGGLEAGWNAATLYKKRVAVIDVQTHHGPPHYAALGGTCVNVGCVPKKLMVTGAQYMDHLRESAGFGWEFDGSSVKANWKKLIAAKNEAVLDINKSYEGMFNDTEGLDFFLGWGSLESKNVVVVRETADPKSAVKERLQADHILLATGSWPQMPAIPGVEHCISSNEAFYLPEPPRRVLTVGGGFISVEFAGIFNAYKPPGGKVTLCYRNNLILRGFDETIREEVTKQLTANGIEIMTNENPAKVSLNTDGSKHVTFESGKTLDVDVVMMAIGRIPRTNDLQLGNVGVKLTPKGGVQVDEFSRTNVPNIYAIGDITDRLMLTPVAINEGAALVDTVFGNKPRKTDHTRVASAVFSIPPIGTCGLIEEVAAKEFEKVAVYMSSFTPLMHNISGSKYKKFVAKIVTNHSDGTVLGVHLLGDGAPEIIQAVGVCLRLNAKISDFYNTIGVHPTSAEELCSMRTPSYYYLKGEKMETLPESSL

Work on `O=C(Cn1cnc([N+](=O)[O-])n1)Nc1nc2ccc(Cl)cc2s1` yielded an IC50 (Trypanosoma cruzi [1]) of 6590 nM, a selectivity ratio [2] of 3.4 and a selectivity ratio [3] of 24.8. It also gave an IC50 (L6) of 163 µM, a selectivity ratio [4] of 28 and an IC50 [5] of 48.5 µM. The “Ratio IC50” value (Trypanosoma cruzi [6]) was 0.2 and the IC50 (Leishmania donovani) was 5.82 µM.

`O=C(NCCn1cnc([N+](=O)[O-])n1)c1ccc(C(F)(F)F)cc1` gave an IC50 [7] of 90 nM, an IC50 (Trypanosoma cruzi [1]) of 438 nM and an IC50 [8] of 1.26 µM. The Activity [9] was “Active”, the IC50 [10] was 1300 nM and the “Ratio IC50” value [11] was 14. The selectivity ratio [3] was > 625, the IC50 (L6) was > 274 µM and the inhibition [12] was “inactive”. For the same compound, the IC50 [5] was 3.16 µM, the “Ratio IC50” value (Trypanosoma cruzi [6]) was 3.6 and the IC50 (Leishmania donovani) was 33.4 µM.

Work on `O=[N+]([O-])c1ncn(CCCNS(=O)(=O)c2ccc(C(F)(F)F)cc2)n1` yielded an IC50 [7] of 250 nM, an IC50 (Trypanosoma cruzi [1]) of 359 nM and an IC50 [8] of 7.83 µM. The Activity [9] was “Active”, the IC50 [10] was 3400 nM and the “Ratio IC50” value [11] was 31. For the same compound, the selectivity ratio [2] was 467, the selectivity ratio [3] was 656 and the IC50 (L6) was 235 µM. For the same compound, the inhibition [12] was “inactive”, the IC50 [5] was 0.504 µM and the “Ratio IC50” value (Trypanosoma cruzi [6]) was 4.4. For the same compound, the IC50 (Leishmania donovani) was 13.1 µM.

`Cc1ccc2nc(NC(=O)Cn3cnc([N+](=O)[O-])n3)sc2c1` gave an IC50 (Trypanosoma cruzi [1]) of 1800 nM, a selectivity ratio [2] of 14.8 and a selectivity ratio [3] of 94.4. The IC50 (L6) was 170 µM, the selectivity ratio [4] was 28.7 and the IC50 [5] was 11.5 µM. The “Ratio IC50” value (Trypanosoma cruzi [6]) was 0.9 and the IC50 (Leishmania donovani) was 5.91 µM.

With `O=C(Cn1cnc([N+](=O)[O-])n1)Nc1nc2cc(Cl)ccc2o1` the IC50 (Trypanosoma cruzi [1]) was 7880 nM, the selectivity ratio [2] was < 1 and the selectivity ratio [3] was 3.3. It also gave an IC50 (L6) of 26.3 µM, a selectivity ratio [4] of 5.6 and an IC50 [5] of 34.4 µM. For the same compound, the “Ratio IC50” value (Trypanosoma cruzi [6]) was 0.2 and the IC50 (Leishmania donovani) was 4.68 µM.

In the case of `O=C(NCCCn1cnc([N+](=O)[O-])n1)c1ccc2ccccc2n1`, the IC50 (Trypanosoma cruzi [1]) is reported as 138 nM, the Activity [9] is reported as “Active” and the IC50 [10] is reported as > 10000 nM. For the same compound, the selectivity ratio [3] was 1580, the IC50 (L6) was 218 µM and the inhibition [12] was “inactive”. The IC50 [5] was 3.22 µM, the “Ratio IC50” value (Trypanosoma cruzi [6]) was 11.3 and the IC50 (Leishmania donovani) was 19.9 µM.

For `O=[N+]([O-])c1ncn(CCCCNS(=O)(=O)c2ccc(OC(F)(F)F)cc2)n1`, the IC50 (Trypanosoma cruzi [1]) was 203 nM, the selectivity ratio [2] was 235 and the selectivity ratio [3] was 552. The IC50 (L6) was 112 µM, the selectivity ratio [4] was 14.4 and the IC50 [5] was 0.477 µM. The “Ratio IC50” value (Trypanosoma cruzi [6]) was 7.7 and the IC50 (Leishmania donovani) was 7.8 µM.

Compound `O=[N+]([O-])c1ncn(CCCNS(=O)(=O)c2ccc(Cl)s2)n1` has an IC50 [7] of 230 nM, an IC50 (Trypanosoma cruzi [1]) of 438 nM and an IC50 [8] of 4.34 µM. The IC50 [10] was 2300 nM, the “Ratio IC50” value [11] was 19 and the selectivity ratio [2] was 122. For the same compound, the selectivity ratio [3] was 556, the IC50 (L6) was 244 µM and the selectivity ratio [4] was 7.4. The IC50 [5] was 1.99 µM, the “Ratio IC50” value (Trypanosoma cruzi [6]) was 3.6 and the IC50 (Leishmania donovani) was 33 µM.
